According to ChEMBL document CHEMBL2406983, “Synthesis and the 5-HT6 receptor antagonistic effect of 3-arylsulfonylamino-5,6-dihydro-6-substituted pyrazolo[3,4]pyridinones for neuropathic pain treatment” (Bioorg Med Chem Lett, 2013):
Activity calls are given as the source filed them. The calls are words filed in the database; no cut-off is given here.

Columns and labels:
[1] = biological target: T1, 5-hydroxytryptamine receptor 6 (Homo sapiens, UniProt P50406); test: Antagonist activity at human 5-HT6 receptor expressed in human HeLa cells assessed as inhibition of 5-HT-induced cAMP accumulation at 10 uM pretreated for 10 mins before 5-HT addition measured after 30 mins; format: functional, cell-based
Procedure, shortened: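 HeLa cells stably expressing human 5-HT6 receptor, grown at 37 °C in 5% CO2/95% air, suspended in PBS with 2 mM IBMX. Compound pretreatment 10 min, then 100 nM 5-HT stimulation for 30 min. cAMP measured by HTRF (d2-labeled cAMP plus cryptate anti-cAMP antibody, 1 h at room temperature), excitation 314 nm, emission 668 and 620 nm. Single-point inhibition read at […].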

CYP2C9 = CYP2C9 (Homo sapiens, UniProt P11712); test: Inhibition of human CYP2C9 assessed as residual activity using sulfaphenazol as […] at 10 uM relative to control; format: ADME; conditions: read-out: Activity
CYP1A2 = biological target: T2, CYP1A2 (Homo sapiens, UniProt P05177); test: Inhibition of human CYP1A2 assessed as residual activity using alpha-naphthoflavon as […] at 10 uM relative to control; format: ADME; conditions: read-out: Activity
T2 sequence (P05177 whole entry): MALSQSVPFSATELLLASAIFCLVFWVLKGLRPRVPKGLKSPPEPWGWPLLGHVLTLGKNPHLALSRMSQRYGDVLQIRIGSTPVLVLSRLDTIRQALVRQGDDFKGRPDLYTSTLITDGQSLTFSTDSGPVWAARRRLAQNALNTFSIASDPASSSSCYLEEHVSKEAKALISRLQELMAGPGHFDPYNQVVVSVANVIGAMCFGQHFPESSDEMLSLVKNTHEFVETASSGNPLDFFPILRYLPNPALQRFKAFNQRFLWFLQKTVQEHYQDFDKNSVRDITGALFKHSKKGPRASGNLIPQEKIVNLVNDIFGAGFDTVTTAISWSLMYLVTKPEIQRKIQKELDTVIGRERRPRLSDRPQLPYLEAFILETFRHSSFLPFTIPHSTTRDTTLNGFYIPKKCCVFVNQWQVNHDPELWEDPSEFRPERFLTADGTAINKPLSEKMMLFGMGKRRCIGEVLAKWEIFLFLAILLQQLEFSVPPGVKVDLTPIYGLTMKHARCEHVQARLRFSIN

CYP2D6 = CYP2D6 (Homo sapiens, UniProt P10635); test: Inhibition of human CYP2D6 assessed as residual activity using quinidine as […] at 10 uM relative to control; format: ADME; conditions: probe quinidine, read-out: Activity
[2] = biological target: T1, 5-hydroxytryptamine receptor 6; test: Antagonist activity at human 5-HT6 receptor expressed in human HeLa cells assessed as inhibition of 5-HT-induced cAMP accumulation pretreated for 10 mins before 5-HT addition measured after 30 mins; format: functional, cell-based
CYP3A4 = CYP3A4 (Homo sapiens, UniProt P08684); test: Inhibition of human CYP3A4 assessed as residual activity using ketoconazole as […] at 10 uM relative to control; format: ADME; conditions: probe ketoconazole, read-out: Activity
[3] = Metabolic stability in human liver microsomes assessed as compound remaining after 30 mins; format: ADME, Microsome; conditions: read-out: Stability
Procedure, shortened: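 Compounds incubated with human hepatic microsomes; percent of parent concentration remaining at 30 min.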

CYP2C19 = CYP2C19 (Homo sapiens, UniProt P33261); test: Inhibition of human CYP2C19 assessed as residual activity using miconazole as […] at 10 uM relative to control; format: ADME; conditions: probe miconazole, read-out: Activity
Rattus norvegicus [4] = species on record: Rattus norvegicus; test: Ratio of gabapentin antiallodynic activity to compound antiallodynic activity in rat spinal nerve ligation neuropathic pain cold allodynia model; format: functional
Rattus norvegicus [5] = test: Antiallodynic activity in rat spinal nerve ligation neuropathic pain mechanical allodynia model at 100 mg/kg, po after 1 to 3 hrs; format: functional, organism-based; set-up: dose 100 mg/kg
Procedure, shortened: (§1)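 Cold and mechanical allodynia assessed at hours after a single oral 100 mg/kg dose, n = 4 per group; gabapentin 100 mg/kg po as reference.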

Rattus norvegicus [6] = test: Antiallodynic activity in rat spinal nerve ligation neuropathic pain cold allodynia model at 100 mg/kg, po after 1 to 5 hrs; format: functional, organism-based; set-up: dose 100 mg/kg; procedure, shortened: as §1
Rattus norvegicus [7] = test: Antiallodynic activity in rat spinal nerve ligation neuropathic pain mechanical allodynia model at 100 mg/kg, po after 5 hrs; format: functional, organism-based; set-up: dose 100 mg/kg; procedure, shortened: as §1

T1 sequence (P50406 whole entry): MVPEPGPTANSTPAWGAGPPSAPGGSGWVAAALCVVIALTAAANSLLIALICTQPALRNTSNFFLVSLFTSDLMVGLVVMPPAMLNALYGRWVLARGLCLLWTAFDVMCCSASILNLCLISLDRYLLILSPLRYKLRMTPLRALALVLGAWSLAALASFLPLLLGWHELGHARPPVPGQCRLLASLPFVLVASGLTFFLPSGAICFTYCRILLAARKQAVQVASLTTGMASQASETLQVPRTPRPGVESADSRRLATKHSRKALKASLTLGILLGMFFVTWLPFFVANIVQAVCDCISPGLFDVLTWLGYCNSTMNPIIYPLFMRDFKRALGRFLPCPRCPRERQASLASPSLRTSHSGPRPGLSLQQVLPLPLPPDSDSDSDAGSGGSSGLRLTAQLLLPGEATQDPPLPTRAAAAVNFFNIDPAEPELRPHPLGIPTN
Chain of CYP2C19 (P33261 whole entry): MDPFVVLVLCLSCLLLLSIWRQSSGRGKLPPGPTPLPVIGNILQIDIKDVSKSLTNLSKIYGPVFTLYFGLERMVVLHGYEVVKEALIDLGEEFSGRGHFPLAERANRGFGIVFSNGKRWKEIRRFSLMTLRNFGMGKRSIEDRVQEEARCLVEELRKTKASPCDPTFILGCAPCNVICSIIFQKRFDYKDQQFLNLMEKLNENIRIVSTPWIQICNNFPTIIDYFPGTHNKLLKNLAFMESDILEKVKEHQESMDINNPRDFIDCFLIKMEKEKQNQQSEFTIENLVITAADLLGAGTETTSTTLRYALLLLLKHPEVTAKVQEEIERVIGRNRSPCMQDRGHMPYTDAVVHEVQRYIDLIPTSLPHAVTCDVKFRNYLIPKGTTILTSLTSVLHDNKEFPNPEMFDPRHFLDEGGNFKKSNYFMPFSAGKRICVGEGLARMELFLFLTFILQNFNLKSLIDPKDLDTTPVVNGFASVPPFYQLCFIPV
Chain of CYP2D6 (P10635 whole entry): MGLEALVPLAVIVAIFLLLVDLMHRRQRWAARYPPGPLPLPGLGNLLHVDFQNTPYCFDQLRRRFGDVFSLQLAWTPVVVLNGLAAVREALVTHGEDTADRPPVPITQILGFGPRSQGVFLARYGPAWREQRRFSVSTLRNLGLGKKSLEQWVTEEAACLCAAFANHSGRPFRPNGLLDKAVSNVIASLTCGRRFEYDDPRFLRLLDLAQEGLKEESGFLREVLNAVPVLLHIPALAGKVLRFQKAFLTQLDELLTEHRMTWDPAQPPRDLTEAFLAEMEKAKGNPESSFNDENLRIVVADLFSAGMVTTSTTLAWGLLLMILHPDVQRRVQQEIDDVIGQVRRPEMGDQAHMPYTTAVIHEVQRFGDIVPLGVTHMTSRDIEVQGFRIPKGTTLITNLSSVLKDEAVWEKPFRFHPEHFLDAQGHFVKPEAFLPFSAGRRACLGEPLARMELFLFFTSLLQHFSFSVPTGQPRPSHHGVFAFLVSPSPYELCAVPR
Chain of CYP2C9 (P11712 whole entry): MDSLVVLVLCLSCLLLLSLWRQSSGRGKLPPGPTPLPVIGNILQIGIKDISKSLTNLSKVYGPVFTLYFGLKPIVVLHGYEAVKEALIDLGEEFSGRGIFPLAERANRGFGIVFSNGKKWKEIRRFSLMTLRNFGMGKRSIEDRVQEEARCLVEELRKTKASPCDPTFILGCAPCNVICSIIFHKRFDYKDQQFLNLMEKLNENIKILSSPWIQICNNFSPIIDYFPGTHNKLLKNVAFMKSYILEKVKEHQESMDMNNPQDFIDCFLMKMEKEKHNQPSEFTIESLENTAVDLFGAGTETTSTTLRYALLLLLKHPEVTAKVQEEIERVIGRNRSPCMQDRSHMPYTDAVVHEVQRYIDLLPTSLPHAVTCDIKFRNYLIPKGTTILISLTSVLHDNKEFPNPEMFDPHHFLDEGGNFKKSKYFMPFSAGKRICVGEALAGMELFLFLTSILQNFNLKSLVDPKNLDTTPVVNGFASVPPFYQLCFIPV
Chain of CYP3A4 (P08684 whole entry): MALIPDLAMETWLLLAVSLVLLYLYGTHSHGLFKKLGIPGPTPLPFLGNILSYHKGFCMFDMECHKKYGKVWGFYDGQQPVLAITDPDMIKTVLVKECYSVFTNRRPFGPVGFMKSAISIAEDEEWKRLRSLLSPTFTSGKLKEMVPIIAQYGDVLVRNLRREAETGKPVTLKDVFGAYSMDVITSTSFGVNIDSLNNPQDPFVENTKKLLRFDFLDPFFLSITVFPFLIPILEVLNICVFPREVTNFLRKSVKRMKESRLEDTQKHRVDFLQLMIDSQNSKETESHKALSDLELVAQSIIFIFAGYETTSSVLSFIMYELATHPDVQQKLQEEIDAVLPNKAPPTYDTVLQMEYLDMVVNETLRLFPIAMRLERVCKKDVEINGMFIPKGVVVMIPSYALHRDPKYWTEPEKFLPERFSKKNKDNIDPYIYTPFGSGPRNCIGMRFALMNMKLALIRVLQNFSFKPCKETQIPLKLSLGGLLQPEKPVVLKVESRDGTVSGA

## Cc1ccc(N2CCc3c(NS(=O)(=O)c4ccccc4F)n[nH]c3C2=O)cc1
[1]
  inhibition: 29.6%

## COc1ccc(OC)c(S(=O)(=O)Nc2n[nH]c3c2CCN(c2ccc(C)cc2)C3=O)c1
[1]
  inhibition: 3.8%

## COc1ccc(N2CCc3c(NS(=O)(=O)c4cccc(F)c4)n[nH]c3C2=O)cc1
CYP2C9
  activity at 10 µM: 78.6%
CYP1A2
  activity at 10 µM: 63.5%
CYP2D6
  activity at 10 µM: 87.8%
[1]
  inhibition: 95.2%
[2]
  IC50: 580 nM
CYP3A4
  activity at 10 µM: 19.5%
[3]
  remaining at 0.5 h: 96.3%
CYP2C19
  activity at 10 µM: 81.8%

## COc1ccc(S(=O)(=O)Nc2n[nH]c3c2CCN(C2CCNCC2)C3=O)cc1
[1]
  inhibition: 26.1%

## Cc1ccc(N2CCc3c(NS(=O)(=O)c4cccc(C(F)(F)F)c4)n[nH]c3C2=O)cc1
[1]
  inhibition: 69%
[2]
  IC50: 3280 nM

## Cc1ccc(N2CCc3c(NS(=O)(=O)c4ccc(F)cc4)n[nH]c3C2=O)cc1
[1]
  inhibition: 67.9%
[2]
  IC50: 5220 nM

## O=C1c2[nH]nc(NS(=O)(=O)c3cccc4ccccc34)c2CCN1C1CCNCC1
CYP2C9
  activity at 10 µM: 94.5%
CYP1A2
  activity at 10 µM: 67.7%
CYP2D6
  activity at 10 µM: 95.1%
[1]
  inhibition: 89.5%
[2]
  IC50: 770 nM
CYP3A4
  activity at 10 µM: 16.7%
[3]
  remaining at 0.5 h: 101%
CYP2C19
  activity at 10 µM: 99.8%

## Cc1ccc(F)c(S(=O)(=O)Nc2n[nH]c3c2CCN(CC2CCNCC2)C3=O)c1
[1]
  inhibition: 30.6%

## Cc1ccc(N2CCc3c(NS(=O)(=O)c4cccc(Cl)c4C)n[nH]c3C2=O)cc1
[1]
  inhibition: 92.2%
[2]
  IC50: 1660 nM

## Cc1ccc(N2CCc3c(NS(=O)(=O)c4cccc(F)c4)n[nH]c3C2=O)cc1
[1]
  inhibition: 18.1%

## Cc1c(Cl)cccc1S(=O)(=O)Nc1n[nH]c2c1CCN(CC1CCNCC1)C2=O
[1]
  inhibition: 51.7%

## COc1ccc(S(=O)(=O)Nc2n[nH]c3c2CCN(CC2CCNCC2)C3=O)cc1
[1]
  inhibition: 15.1%

## COc1ccc(N2CCc3c(NS(=O)(=O)c4cccc(OC)c4)n[nH]c3C2=O)cc1
[1]
  inhibition: 63.3%
[2]
  IC50: 7080 nM

## COc1ccc(N2CCc3c(NS(=O)(=O)c4ccc(F)cc4)n[nH]c3C2=O)cc1
[1]
  inhibition: 30.6%

## O=C1c2[nH]nc(NS(=O)(=O)c3cccc4ccccc34)c2CCN1CC1CCNCC1
CYP2C9
  activity at 10 µM: 98.4%
Rattus norvegicus [4]
  Ratio: 5
CYP1A2
  activity at 10 µM: 79.1%
CYP2D6
  activity at 10 µM: 97.2%
Rattus norvegicus [5]
  Activity: Active
[1]
  inhibition: 94.1%
[2]
  IC50: 310 nM
Rattus norvegicus [6]
  Activity: Active
CYP3A4
  activity at 10 µM: 17.8%
[3]
  remaining at 0.5 h: 90.8%
CYP2C19
  activity at 10 µM: 104%
Rattus norvegicus [7]
  Activity: inactive

## O=C1c2[nH]nc(NS(=O)(=O)c3cccc(Cl)c3)c2CCN1CC1CCNCC1
[1]
  inhibition: 31%

## Cc1ccc(N2CCc3c(NS(=O)(=O)c4cc(C)ccc4F)n[nH]c3C2=O)cc1
[1]
  inhibition: 25.9%

## Cc1ccc(N2CCc3c(NS(=O)(=O)c4ccccc4)n[nH]c3C2=O)cc1
[1]
  inhibition: 23.5%

## O=C1c2[nH]nc(NS(=O)(=O)c3ccc4ccccc4c3)c2CCN1CC1CCNCC1
[1]
  inhibition: 40.9%

## CC(C)(C)c1ccc(S(=O)(=O)Nc2n[nH]c3c2CCN(CC2CCNCC2)C3=O)cc1
[1]
  inhibition: 11.5%

## Cc1ccc(N2CCc3c(NS(=O)(=O)c4cccc(Cl)c4)n[nH]c3C2=O)cc1
[1]
  inhibition: 5.4%

## COc1ccc(NS(=O)(=O)c2ccc(I)cc2)cc1N1CCN(C)CC1
[1]
  inhibition: 97.7%

## COc1ccc(N2CCc3c(NS(=O)(=O)c4ccccc4)n[nH]c3C2=O)cc1
[1]
  inhibition: 30.6%

## COc1cccc(S(=O)(=O)Nc2n[nH]c3c2CCN(c2ccc(C)cc2)C3=O)c1
[1]
  inhibition: 63.2%
[2]
  IC50: 6770 nM
